Assays:
[1] = tested on: A375 human melanoma cell line; experiment: Cytotoxicity by SRB assay on A375 cells; type: cell-based; conditions: read-out: IC50 on A375 cells, 72 h treatment, mean ± SD (n = 3)
Procedure, shortened: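 A375 cells kept in DMEM with 10% FBS and 100 U mL−1 penicillin/streptomycin at 37 °C, 5% CO2. Seeded, grown 24 h, then exposed 72 h to test compound at 0.01–100 μM. Fixed in 10% TCA (1 h, 4 °C), stained with 0.4% w/v SRB (10 min, dark), washed with 1% acetic acid, dye dissolved in 10 mM Tris pH 10.5, A540 read.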

[2] = tested on: normal human skin fibroblast cells (HSF); experiment: Cytotoxicity by SRB assay on normal HSF cells; type: cell-based; conditions: for IC50: Homo sapiens, Skin fibroblast, read-out: HSF IC50; for Selectivity index (SI): IC50 of normal cells (HSF)/IC50 of tumor cells (A375)
Procedure, shortened: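 Normal human skin fibroblasts (HSF) grown in DMEM/10% FBS/penicillin-streptomycin, 37 °C, 5% CO2. Plated 24 h, then 72 h with test compound at 0.01–100 μM. TCA fixation, SRB staining, 10 mM Tris pH 10.5 solubilisation, absorbance at 540 nm. IC50 by Emax curve fit, mean ± SD. Selectivity index = IC50 in HSF / IC50 in A375.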

A375 cells [3] = experiment: Cell cycle analysis by DNA flow cytometry; type: cell-based, human; conditions: A375, 48 h treatment
A375 cells [4] = experiment: Annexin V-FITC/PI apoptosis assay; type: cell-based, human; conditions: A375, IC50 concentration, 48 h
A375 cells [5] = experiment: Scratch wound healing assay; type: cell-based, human; conditions: 4j at 0.5 μM
Procedure, shortened: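 Confluent A375 monolayers (1 × 10^5 cells/well seeding) scored with a pipette tip to give one straight cell-free line, PBS-rinsed, then exposed to test compound. Gap imaged at ×100 at 0, 24, 48 and 72 h; horizontal wound width measured. Closure % = 100 − (Wt/W0 × 100). Triplicates, mean ± SD; ANOVA with Tukey post-hoc, P < 0.05.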

BRAF^V600E = BRAF^V600E (Homo sapiens, UniProt P15056, V600E); experiment: BRAF^V600E inhibition assay; type: cell-based
Sequence of BRAF^V600E (P15056 whole entry V600E): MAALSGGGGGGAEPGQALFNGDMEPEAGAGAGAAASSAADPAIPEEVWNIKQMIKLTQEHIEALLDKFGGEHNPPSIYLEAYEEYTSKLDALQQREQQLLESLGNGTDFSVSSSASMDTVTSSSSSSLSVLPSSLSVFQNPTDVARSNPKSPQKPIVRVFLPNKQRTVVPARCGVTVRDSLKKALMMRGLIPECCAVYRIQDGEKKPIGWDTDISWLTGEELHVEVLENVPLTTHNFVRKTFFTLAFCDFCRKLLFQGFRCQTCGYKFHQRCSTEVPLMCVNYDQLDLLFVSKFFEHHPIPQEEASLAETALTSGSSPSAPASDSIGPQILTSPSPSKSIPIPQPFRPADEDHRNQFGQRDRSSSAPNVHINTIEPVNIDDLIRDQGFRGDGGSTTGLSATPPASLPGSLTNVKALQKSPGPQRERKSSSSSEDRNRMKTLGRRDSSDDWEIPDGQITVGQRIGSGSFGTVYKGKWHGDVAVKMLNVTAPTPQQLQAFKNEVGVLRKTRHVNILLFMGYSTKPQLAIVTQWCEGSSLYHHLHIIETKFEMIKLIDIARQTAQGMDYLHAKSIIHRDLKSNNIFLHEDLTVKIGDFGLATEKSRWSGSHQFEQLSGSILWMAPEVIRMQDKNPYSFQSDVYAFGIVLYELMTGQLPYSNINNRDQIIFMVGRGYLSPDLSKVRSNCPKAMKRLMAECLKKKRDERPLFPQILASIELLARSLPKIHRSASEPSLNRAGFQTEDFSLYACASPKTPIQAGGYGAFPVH

VEGFR-2 = VEGFR-2 (Homo sapiens, UniProt P35968); experiment: VEGFR-2 inhibition assay; type: cell-based
Sequence of VEGFR-2 (P35968 20-1356): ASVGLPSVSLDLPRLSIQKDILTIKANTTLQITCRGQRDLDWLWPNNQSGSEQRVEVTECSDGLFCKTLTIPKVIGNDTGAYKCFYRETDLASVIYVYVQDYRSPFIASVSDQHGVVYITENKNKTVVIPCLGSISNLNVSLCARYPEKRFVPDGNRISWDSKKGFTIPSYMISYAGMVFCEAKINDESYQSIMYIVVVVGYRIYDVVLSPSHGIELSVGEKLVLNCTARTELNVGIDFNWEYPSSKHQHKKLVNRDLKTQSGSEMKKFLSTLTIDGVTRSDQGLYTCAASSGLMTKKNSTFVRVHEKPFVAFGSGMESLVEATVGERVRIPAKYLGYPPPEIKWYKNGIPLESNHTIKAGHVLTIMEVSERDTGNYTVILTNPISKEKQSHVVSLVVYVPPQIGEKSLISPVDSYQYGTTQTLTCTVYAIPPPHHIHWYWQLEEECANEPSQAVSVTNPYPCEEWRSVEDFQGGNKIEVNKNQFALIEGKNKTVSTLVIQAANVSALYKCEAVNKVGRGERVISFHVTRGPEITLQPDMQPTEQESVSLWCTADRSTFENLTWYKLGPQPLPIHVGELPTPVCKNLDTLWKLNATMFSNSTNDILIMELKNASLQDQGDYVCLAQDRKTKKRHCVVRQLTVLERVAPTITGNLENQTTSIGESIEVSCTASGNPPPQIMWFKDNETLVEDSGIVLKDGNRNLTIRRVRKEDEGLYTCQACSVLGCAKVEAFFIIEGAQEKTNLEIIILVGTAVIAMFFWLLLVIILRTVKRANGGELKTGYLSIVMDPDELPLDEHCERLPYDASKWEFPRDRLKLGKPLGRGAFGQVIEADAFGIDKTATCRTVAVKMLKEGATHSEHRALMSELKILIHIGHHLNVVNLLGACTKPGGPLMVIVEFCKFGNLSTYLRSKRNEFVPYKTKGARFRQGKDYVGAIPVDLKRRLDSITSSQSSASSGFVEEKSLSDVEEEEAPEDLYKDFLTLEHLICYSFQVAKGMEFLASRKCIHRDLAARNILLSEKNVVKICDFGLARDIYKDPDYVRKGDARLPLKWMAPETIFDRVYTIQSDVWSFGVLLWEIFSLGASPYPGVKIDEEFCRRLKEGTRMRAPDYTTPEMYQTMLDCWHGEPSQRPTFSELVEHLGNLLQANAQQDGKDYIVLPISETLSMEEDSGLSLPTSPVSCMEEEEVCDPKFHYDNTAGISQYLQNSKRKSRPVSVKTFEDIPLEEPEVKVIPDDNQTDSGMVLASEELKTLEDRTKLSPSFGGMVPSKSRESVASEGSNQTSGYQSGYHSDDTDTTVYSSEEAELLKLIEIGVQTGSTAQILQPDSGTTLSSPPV

SMILES: O=C1C(n2nc(-c3c(O)c4ccccc4oc3=O)cc2-c2ccc(F)cc2)c2ccccc2N1Cc1ccccc1 (stereo not shown) [Compound 4c, 1-Benzyl-3-(5-(4-fluorophenyl)-3-(4-hydroxy-2-oxo-2H-chromen-3-yl)-1H-pyrazol-1-yl) indolin-2-one]
- IC50 [1]: 4.6 ± 0.32 µM

SMILES: O=C1C(n2nc(-c3c(O)c4ccccc4oc3=O)cc2-c2ccc(F)cc2)c2cc(Cl)ccc2N1Cc1ccccc1 (stereo not shown) [Compound 4f, 1-Benzyl-5-chloro-3-(5-(4-fluorophenyl)-3-(4-hydroxy-2-oxo-2H-chromen-3-yl)-1H-pyrazol-1-yl) indolin-2-one]
- IC50 [2]: 4.18 ± 0.25 µM
- Selectivity index (SI) [2]: 3.6
- IC50 [1]: 1.11 ± 0.02 µM

SMILES: O=C1C(n2nc(-c3c(O)c4ccccc4oc3=O)cc2-c2ccc(F)cc2)c2cc(Br)ccc2N1Cc1ccccc1 (stereo not shown) [Compound 4i, 1-Benzyl-5-bromo-3-(5-(4-fluorophenyl)-3-(4-hydroxy-2-oxo-2H-chromen-3-yl)-1H-pyrazol-1-yl)indolin-2-one]
- IC50 [2]: 3.26 ± 0.29 µM
- Selectivity index (SI) [2]: 2.5

SMILES: O=C1Nc2ccc(OC(F)(F)F)cc2C1n1nc(-c2c(O)c3ccccc3oc2=O)cc1-c1ccc(F)cc1 (stereo not shown) [Compound 4j, 3-(5-(4-Fluorophenyl)-3-(4-hydroxy-2-oxo-2H-chromen-3-yl)-1H-pyrazol-1-yl)-5 (trifluoromethoxy) indolin-2-one]
- cell percentage in the G2/M phase (A375 cells [3]): 16.00%
- cell percentage of the S phase (A375 cells [3]): 9.86%
- cell population of the G0/G1-phase (A375 cells [3]): 74.14%
- cell population of the pre-G phase (A375 cells [3]): 1.88%
- early apoptosis (Q2-4) (A375 cells [4]): 6.07%
- late apoptosis (Q2-2) (A375 cells [4]): 2.3%
- necrotic cell death (Q2-1) (A375 cells [4]): 2.52%
- total cell death (A375 cells [4]; apoptosis plus necrosis): ~10.22%
- scratch closure (A375 cells [5]; A375, 24 h): 14.28%
- scratch closure (A375 cells [5]; A375, 48 h): 17.57%
- scratch closure (A375 cells [5]; A375, 72 h): 35.16%
- fold more active than the reference sorafenib (BRAF^V600E inhibition) (BRAF^V600E): 2 fold
- IC50 (BRAF^V600E; BRAF^V600E IC50, A375 cells, 24 h exposure, ELISA): 1.03 µM
- IC50 [2]: 9.58 ± 0.73 µM
- Selectivity index (SI) [2]: 9.9
- IC50 (VEGFR-2): 0.64 ± 0.08 µM

SMILES: O=C1C(n2nc(-c3c(O)c4ccccc4oc3=O)cc2-c2ccc(Cl)cc2)c2ccccc2N1Cc1ccccc1 (stereo not shown) [Compound 5c, 1-Benzyl-3-(5-(4-chlorophenyl)-3-(4-hydroxy-2-oxo-2H-chromen-3-yl)-1H-pyrazol-1-yl)indolin-2-one]
- IC50 [1]: 3.8 ± 0.22 µM

SMILES: O=C1C(n2nc(-c3c(O)c4ccccc4oc3=O)cc2-c2ccc(Cl)cc2)c2cc(Cl)ccc2N1Cc1ccccc1 (stereo not shown) [Compound 5f, 1-Benzyl-5-chloro-3-(5-(4-chlorophenyl)-3-(4-hydroxy-2-oxo-2H-chromen-3-yl)-1H-pyrazol-1-yl)indolin-2-one]
- IC50 [2]: 3.59 ± 0.32 µM
- Selectivity index (SI) [2]: 3.3

SMILES: O=C1C(n2nc(-c3c(O)c4ccccc4oc3=O)cc2-c2ccc(Cl)cc2)c2cc(Br)ccc2N1Cc1ccccc1 (stereo not shown) [Compound 5i, 1-Benzyl-5-bromo-3-(5-(4-chlorophenyl)-3-(4-hydroxy-2-oxo-2H-chromen-3-yl)-1H-pyrazol-1-yl)indolin-2-one]
- IC50 [2]: 3.63 ± 0.76 µM
- Selectivity index (SI) [2]: 3.5

SMILES: CNC(=O)c1cc(Oc2ccc(NC(=O)Nc3ccc(Cl)c(C(F)(F)F)c3)cc2)ccn1 [Sorafenib, reference compound]
- cell percentage in the G2/M phase (A375 cells [3]): 23.02%
- cell population of the G0/G1-phase (A375 cells [3]): 60.43%
- cell population of the pre-G phase (A375 cells [3]): 22.88%
- apoptotic cell death (A375 cells [4]): 9.6%
- scratch closure (A375 cells [5]; A375, 24 h): 9.15%
- scratch closure (A375 cells [5]; A375, 48 h): 12.07%
- scratch closure (A375 cells [5]; A375, 72 h): 24.17%

From PMC10870110 (RSC Advances, 2024)
